The results in this text go back to ChEMBL document CHEMBL1124374, “Enkephalinase inhibitors. 1. 2,4-Dibenzylglutaric acid derivatives” (J Med Chem, 1989).

Assay [1] concerns Mus musculus. Put plainly: Stretching activity in male CF-1 mice, after the intra peritoneal administration of acetic acid and subcutaneous administration of compound. The format is functional. The following applies: sc. In a few lines:
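Male CF-1 mice (18–22 g), twelve per dose of agent or vehicle, dosed sc 15 min before ip 3% aqueous acetic acid at 10 mL/kg. Five minutes after irritant, stretching episodes counted over 10 min. ED50 derived from these counts.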

The subject of assay [2] is Mus musculus. The assay can be described thus: Doubling of hotplate jump-latency activity in mouse after intra cerebro ventricular administration of the compound. The format is functional. In a few lines: (§1)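 Male CF1 mice (18–23 g) dosed icv or sc; 15 min later placed singly on a copper hot plate held at 55 °C. Latency to jump recorded, cutoff 240 s. MED = minimum effective dose. ED200 = dose doubling jump latency.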

Assay [3] relates to Mus musculus. Put plainly: Doubling of hotplate jump-latency activity in mouse after subcutaneous administration of the compound. The format is functional. In a few lines:
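Male CF1 mice (18–23 g) dosed sc; 15 min later placed singly on copper hot plate held at 55 °C. Latency to jump off recorded, cutoff 240 s. ED200 is the dose doubling jump latency.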

Assay [4] concerns Mus musculus. Put plainly: Tail-flick latency observed in CF-1 mice after the administration (3 mg/kg) followed by icv administration of DAEM ([D-Ala2,Met5]enkephalin). It is filed as functional. In a few lines: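 Male CF-1 mice (20–22 g) given test agent or vehicle sc, then immediately DAEM (1 μg) or vehicle icv. Tail-flick latency read 30 min later, cutoff 10 s; n = 10 per group.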

In assay [5] the test system is Mus musculus. Put plainly: Hot-plate jump-latency activity in mouse 15 minutes after subcutaneous administration. It is filed as functional. The following applies: sc, 0.25 h, read-out: MED. In a few lines:
as §1

Assay [6] deals with T1, Neprilysin (Oryctolagus cuniculus, UniProt P08049).
T1 sequence (P08049 whole entry): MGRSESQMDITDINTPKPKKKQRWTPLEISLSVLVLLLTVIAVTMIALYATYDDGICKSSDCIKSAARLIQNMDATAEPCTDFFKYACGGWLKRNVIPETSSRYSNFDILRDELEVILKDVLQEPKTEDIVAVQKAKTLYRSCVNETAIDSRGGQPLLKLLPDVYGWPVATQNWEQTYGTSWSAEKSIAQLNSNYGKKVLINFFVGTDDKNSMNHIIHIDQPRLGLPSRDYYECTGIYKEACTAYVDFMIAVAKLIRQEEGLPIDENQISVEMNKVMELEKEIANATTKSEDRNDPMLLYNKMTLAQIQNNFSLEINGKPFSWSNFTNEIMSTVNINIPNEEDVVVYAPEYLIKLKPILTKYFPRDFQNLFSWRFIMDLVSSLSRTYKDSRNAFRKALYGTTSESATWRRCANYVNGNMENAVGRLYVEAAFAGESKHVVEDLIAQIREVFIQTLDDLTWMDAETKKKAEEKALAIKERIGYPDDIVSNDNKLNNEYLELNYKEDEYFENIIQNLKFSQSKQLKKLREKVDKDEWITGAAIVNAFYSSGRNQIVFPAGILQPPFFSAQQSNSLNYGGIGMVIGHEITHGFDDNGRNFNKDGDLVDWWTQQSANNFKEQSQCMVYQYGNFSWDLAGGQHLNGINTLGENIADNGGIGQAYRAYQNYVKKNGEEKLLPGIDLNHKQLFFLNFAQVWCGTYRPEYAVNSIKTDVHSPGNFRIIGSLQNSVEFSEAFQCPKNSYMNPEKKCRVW
The assay can be described thus: Inhibitory activity against Enkephalinase from rabbit using method 2 is determined. In a few lines:
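Rabbit protease 24.11 (15 ng protein) incubated 10 min at 37 °C with [Tyr-3H]Leu-enkephalin plus unlabeled Leu-enkephalin (1 μM final) in 50 mM Tris-HCl, pH 6.5. Stopped with TFA. Tyr-Gly-Gly product separated from substrate by C4 reverse-phase HPLC (isocratic, 0.09% TFA/acetonitrile). Fractions counted by scintillation.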

For assay [7], the target named is T2, Neprilysin (Rattus norvegicus, UniProt P07861).
T2 sequence (P07861 whole entry): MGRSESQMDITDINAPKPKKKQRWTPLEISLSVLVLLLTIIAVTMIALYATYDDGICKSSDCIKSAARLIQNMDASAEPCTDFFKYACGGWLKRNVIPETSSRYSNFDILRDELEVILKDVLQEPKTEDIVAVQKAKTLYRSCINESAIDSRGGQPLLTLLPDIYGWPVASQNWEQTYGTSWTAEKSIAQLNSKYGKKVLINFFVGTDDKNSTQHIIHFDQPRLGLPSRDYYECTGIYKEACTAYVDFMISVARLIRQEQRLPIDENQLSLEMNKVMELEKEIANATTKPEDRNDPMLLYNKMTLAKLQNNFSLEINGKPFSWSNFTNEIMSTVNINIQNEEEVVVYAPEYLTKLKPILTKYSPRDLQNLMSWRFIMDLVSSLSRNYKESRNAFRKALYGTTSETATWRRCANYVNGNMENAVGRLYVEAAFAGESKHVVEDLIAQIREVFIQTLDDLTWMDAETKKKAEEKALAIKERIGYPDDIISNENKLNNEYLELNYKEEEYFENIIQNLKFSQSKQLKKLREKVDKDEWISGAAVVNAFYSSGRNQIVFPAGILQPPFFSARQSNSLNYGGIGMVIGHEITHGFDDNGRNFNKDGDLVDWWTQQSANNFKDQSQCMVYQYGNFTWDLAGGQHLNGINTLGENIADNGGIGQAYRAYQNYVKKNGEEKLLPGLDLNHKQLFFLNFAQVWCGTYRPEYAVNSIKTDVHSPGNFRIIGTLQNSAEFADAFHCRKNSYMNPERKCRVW
The assay can be described thus: Inhibition of enkephalinase activity in synaptic membranes prepared from rat striatum. The format is cell membranes.

Assay [8] concerns Mus musculus. The assay can be described thus: Tail-flick latency observed in CF-1 mice after the administration (30 mg/kg) followed by icv administration of DAEM ([D-Ala2,Met5]enkephalin). It is filed as functional. In a few lines:
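Male CF-1 mice (20–22 g) given test agent or vehicle sc, followed immediately by icv DAEM (1 μg) or vehicle. Tail-flick latency measured 30 min later, cutoff 10 s, n = 10.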

In turn, `O=C(O)CNC(=O)C(CS)Cc1ccccc1` (stereo not given) [THIORPHAN] had an ED50 in assay [1] of 38 mg/kg. The ED200 is 75 µg in assay [2] and >100 mg/kg in assay [3]. The same compound came in with a Reaction time in assay [4] of 7.5 s. In addition, the minimal effective dose in assay [5] was determined as 100 mg/kg.
As to `O=C(O)CCNC(=O)[C@H](Cc1ccccc1)C[C@@H](Cc1ccccc1)C(=O)O`, the IC50 in assay [6] is 5 nM; in assay [7] it was 8 nM. In assay [2], this compound registered an ED200 of 15 µg. Further, the Reaction time in assay [8] came out at 8.6 s. In addition, the minimal effective dose in assay [5] was > 30 mg/kg.
